Measurements as given in ChEMBL document CHEMBL1157791, “Discovery of GSK1070916, a potent and selective inhibitor of Aurora B/C kinase” (J Med Chem, 2010).
pEC50, pIC50, pKi: −log10 of the molar value. Calls of active or inactive are those of the source. The calls are words filed in the database; no cut-off is given here.

What was measured:
Aurora kinase C [1] = target: T1, Aurora kinase C (Homo sapiens, UniProt Q9UQB9); test: Competitive inhibition of Aurora C ATP binding site
T1 sequence (Q9UQB9 whole entry): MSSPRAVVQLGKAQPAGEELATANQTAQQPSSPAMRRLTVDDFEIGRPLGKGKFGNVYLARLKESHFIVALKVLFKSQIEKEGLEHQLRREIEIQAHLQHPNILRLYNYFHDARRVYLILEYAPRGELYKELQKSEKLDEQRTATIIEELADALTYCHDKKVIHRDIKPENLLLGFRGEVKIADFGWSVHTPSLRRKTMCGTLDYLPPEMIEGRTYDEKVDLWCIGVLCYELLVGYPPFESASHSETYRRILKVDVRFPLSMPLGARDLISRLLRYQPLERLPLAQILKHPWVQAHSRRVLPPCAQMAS

[2] = target: T2, Aurora kinase C (Homo sapiens) (UniProt Q9UQB9); test: Inhibition of human Aurora C assessed as dissociation half life by rapid dilution method
T2 sequence (whole entry): T1 sequence (Q9UQB9 whole entry)

Aurora kinase C [3] = target: T1, Aurora kinase C; test: Competitive inhibition of human Aurora C ATP binding site
Cytochrome P450 1A2 = target: T3, Cytochrome P450 1A2 (Homo sapiens, UniProt P05177); test: Inhibition of CYP1A2 in human liver microsomes using phenacetin as substrate; assay type: ADME, Microsome
T3 sequence (P05177 whole entry): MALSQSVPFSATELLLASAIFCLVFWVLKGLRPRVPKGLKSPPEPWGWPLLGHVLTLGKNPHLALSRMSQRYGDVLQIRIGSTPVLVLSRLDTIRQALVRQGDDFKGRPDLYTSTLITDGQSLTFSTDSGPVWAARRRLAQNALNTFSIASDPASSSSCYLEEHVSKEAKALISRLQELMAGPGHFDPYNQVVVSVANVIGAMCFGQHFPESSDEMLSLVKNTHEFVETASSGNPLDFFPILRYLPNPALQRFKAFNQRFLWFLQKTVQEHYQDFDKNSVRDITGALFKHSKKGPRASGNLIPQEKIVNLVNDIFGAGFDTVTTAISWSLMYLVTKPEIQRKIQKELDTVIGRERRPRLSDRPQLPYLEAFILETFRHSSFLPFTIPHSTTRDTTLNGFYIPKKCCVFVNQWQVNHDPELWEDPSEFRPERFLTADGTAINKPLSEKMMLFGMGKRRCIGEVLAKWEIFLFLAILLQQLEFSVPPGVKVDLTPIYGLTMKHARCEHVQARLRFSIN
Summary of the method: (§1)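 Human liver microsome incubations with a selective probe substrate for each CYP isozyme. Product formation was read by LC/MS/MS. Activity with compound was normalized to activity without compound and expressed as percent of control activity.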

Cytochrome P450 2C9 [4] = target: T4, Cytochrome P450 2C9 (Homo sapiens, UniProt P11712); test: Inhibition of CYP2C9 in human liver microsomes using diclofenac as substrate; assay type: ADME, Microsome; summary of the method: as §1
Cytochrome P450 2C19 = Cytochrome P450 2C19 (Homo sapiens, UniProt P33261); test: Inhibition of CYP2C19 in human liver microsomes using S-mephenytoin as substrate; assay type: ADME, Microsome
Summary of the method: (§2)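 Human liver microsomes were incubated with a selective probe substrate for each CYP isozyme across a compound concentration series. Product formation was monitored by LC/MS/MS. Activity was normalized to the no-compound control, expressed as percent of control activity, and used to generate an IC50.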

Cytochrome P450 2D6 [5] = target: T5, Cytochrome P450 2D6 (Homo sapiens, UniProt P10635); test: Inhibition of CYP2D6 in human liver microsomes using bufuralol as substrate; assay type: ADME, Microsome; summary of the method: as §2
Cytochrome P450 3A4 = Cytochrome P450 3A4 (Homo sapiens, UniProt P08684); test: Inhibition of CYP3A4 in human liver microsomes using midazolam as substrate; assay type: ADME, Microsome; summary of the method: as §2
[6] = Blood clearance in mouse at 2 mg/kg, iv administered as single dose; assay type: ADME, organism-based; parameters: dose 2 mg/kg, route intravenous; details: whole blood
Summary of the method: (§3)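 Conscious mice received a single intravenous dose. Blood clearance, dose-normalized AUC(0-∞) and steady-state volume of distribution were derived from the profile.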

Mus musculus [7] = test: Dose normalized AUC (0 to infinity) in mouse at 2 mg/kg, iv administered as single dose; assay type: ADME, organism-based; parameters: time infinity, dose 2 mg/kg, route intravenous; details: in vivo; summary of the method: as §3
[8] = Volume of distribution at steady state in mouse at 2 mg/kg, iv administered as single dose; assay type: ADME, organism-based; parameters: dose 2 mg/kg, route intravenous; details: in vivo, read-out: Vdss; summary of the method: as §3
[9] = Mean residence time in mouse at 2 mg/kg, iv administered as single dose; assay type: ADME, organism-based; parameters: dose 2 mg/kg, route intravenous; details: in vivo
[10] = Solubility at pH 4; assay type: physicochemical; details: buffer
Mus musculus [11] = test: Inhibition of histone H3 phosphorylation in ip dosed mouse xenografted with human COLO205 cells after 30 hrs; assay type: functional, organism-based; details: COLO 205
Summary of the method: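 Mice bearing advanced Colo205 tumors were treated intraperitoneally at several doses. Tumor phospho-histone H3 (Ser10) was measured by ELISA 30 h post dose and expressed as percent inhibition relative to control.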

HL-60 [12] = test: Antitumor activity against human HL60 cells xenografted in nude mouse assessed as complete tumor regression at 75 mg/kg, ip QD for 5 days and for 2 cycles; assay type: functional, organism-based; parameters: dose 75 mg/kg
Summary of the method: (§4)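 Subcutaneous HL-60 xenografts in nude mice. Dosing was intraperitoneal, once daily for five days, repeated for two cycles (qdx5 ×2), at 75 or 100 mg kg-1. Untreated mice served as controls. Tumors were followed for regression and for regrowth up to 51 days after the last dose.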

HL-60 [13] = test: Antitumor activity against human HL60 cells xenografted in nude mouse assessed as complete tumor regression at 100 mg/kg, ip QD for 5 days and for 2 cycles; assay type: functional, organism-based; parameters: dose 100 mg/kg; summary of the method: as §4
HL-60 [14] = test: Antitumor activity against human HL60 cells xenografted in nude mouse assessed as complete suppression of tumor regrowth at 100 mg/kg, ip QD for 5 days and for 2 cycles measured on day 51 post last dose; assay type: functional, organism-based; parameters: dose 100 mg/kg; summary of the method: as §4
Aurora kinase B [15] = target: T6, Aurora kinase B (Homo sapiens, UniProt Q96GD4); test: Inhibition of human Aurora B by in vitro inhibition assay
[16] = Permeability by PAMPA; assay type: ADME; details: read-out: permeability
Aurora kinase A = target: T7, Aurora kinase A (Homo sapiens, UniProt O14965); test: Inhibition of human Aurora A
T7 sequence (O14965 whole entry): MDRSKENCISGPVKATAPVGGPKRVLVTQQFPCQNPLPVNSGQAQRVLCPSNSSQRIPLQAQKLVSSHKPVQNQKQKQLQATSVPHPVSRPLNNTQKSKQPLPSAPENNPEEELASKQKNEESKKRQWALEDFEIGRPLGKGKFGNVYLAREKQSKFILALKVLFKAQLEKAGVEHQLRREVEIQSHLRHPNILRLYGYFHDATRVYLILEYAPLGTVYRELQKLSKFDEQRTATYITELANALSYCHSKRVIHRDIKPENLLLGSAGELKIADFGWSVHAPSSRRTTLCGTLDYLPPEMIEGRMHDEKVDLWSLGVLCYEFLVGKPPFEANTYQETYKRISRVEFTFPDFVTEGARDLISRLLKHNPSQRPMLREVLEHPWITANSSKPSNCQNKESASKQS

A549 = test: Antiproliferative activity against human A549 cells after 6 to 7 days by celltiter-glo luminescence assay in absence of 70% human serum albumin; assay type: functional, cell-based
[17] = target: Hepatocyte growth factor receptor (Homo sapiens, UniProt P08581); test: Inhibition of MET
[18] = target: Insulin-like growth factor 1 receptor (Homo sapiens, UniProt P08069); test: Inhibition of IGF1R
Summary of the method: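 Part of a 328 human protein and lipid kinase selectivity panel run as in vitro activity or binding assays.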

Aurora kinase B [19] = target: T6, Aurora kinase B; test: Inhibition of human Aurora B assessed as residence time by rapid dilution method
[20] = Plasma clearance in iv dosed rat; assay type: ADME, organism-based
[21] = Half life in iv dosed rat; assay type: ADME, organism-based; details: in vivo
[22] = Volume of distribution at steady state in iv dosed rat; assay type: ADME, organism-based; details: in vivo, read-out: Vdss
Cytochrome P450 2C9 [23] = target: T4, Cytochrome P450 2C9; test: Inhibition of CYP2C9; assay type: ADME
Cytochrome P450 2D6 [24] = target: T5, Cytochrome P450 2D6; test: Inhibition of CYP2D6; assay type: ADME
Summary of the method: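 Human liver microsomes incubated with a selective probe substrate for each CYP isozyme, with and without test compound. Metabolite formation quantified by LC/MS/MS. Activity with compound normalized to activity without compound and expressed as percent of control. IC50 derived from the concentration response.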

T5 sequence (P10635 whole entry): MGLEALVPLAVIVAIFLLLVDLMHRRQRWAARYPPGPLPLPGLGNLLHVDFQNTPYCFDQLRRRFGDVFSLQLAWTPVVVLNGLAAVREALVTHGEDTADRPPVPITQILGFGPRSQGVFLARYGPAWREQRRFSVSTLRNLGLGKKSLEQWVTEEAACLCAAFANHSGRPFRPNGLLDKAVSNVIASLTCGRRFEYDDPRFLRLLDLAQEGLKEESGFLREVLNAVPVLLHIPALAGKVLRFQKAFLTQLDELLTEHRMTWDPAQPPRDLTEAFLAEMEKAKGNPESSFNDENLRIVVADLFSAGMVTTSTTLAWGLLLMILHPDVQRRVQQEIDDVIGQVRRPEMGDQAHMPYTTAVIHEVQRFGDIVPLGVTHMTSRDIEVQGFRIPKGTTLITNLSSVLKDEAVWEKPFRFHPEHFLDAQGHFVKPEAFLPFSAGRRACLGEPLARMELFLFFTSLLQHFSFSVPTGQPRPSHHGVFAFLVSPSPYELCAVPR
T6 sequence (Q96GD4 whole entry): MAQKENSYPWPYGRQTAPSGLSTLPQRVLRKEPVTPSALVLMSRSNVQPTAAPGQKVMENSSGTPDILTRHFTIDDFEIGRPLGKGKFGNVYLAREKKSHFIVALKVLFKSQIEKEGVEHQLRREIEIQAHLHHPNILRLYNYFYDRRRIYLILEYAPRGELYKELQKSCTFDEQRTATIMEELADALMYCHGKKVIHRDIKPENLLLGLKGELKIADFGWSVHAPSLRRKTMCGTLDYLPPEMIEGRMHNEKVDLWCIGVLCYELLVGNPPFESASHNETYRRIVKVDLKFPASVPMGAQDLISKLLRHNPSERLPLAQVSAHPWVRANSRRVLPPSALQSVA
T4 sequence (P11712 whole entry): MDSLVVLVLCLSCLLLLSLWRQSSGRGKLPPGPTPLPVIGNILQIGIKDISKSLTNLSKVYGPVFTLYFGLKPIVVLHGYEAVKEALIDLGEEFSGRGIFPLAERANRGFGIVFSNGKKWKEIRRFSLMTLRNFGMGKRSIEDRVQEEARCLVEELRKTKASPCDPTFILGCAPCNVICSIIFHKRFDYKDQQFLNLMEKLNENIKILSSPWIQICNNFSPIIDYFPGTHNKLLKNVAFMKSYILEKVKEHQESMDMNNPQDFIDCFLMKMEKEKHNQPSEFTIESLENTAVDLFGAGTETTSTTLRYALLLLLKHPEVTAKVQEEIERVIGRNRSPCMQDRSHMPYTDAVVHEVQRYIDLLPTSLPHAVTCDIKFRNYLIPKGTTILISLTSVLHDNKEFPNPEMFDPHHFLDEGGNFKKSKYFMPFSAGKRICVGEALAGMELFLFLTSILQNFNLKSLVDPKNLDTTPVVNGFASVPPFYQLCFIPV
Hepatocyte growth factor receptor, sequence (P08581 whole entry): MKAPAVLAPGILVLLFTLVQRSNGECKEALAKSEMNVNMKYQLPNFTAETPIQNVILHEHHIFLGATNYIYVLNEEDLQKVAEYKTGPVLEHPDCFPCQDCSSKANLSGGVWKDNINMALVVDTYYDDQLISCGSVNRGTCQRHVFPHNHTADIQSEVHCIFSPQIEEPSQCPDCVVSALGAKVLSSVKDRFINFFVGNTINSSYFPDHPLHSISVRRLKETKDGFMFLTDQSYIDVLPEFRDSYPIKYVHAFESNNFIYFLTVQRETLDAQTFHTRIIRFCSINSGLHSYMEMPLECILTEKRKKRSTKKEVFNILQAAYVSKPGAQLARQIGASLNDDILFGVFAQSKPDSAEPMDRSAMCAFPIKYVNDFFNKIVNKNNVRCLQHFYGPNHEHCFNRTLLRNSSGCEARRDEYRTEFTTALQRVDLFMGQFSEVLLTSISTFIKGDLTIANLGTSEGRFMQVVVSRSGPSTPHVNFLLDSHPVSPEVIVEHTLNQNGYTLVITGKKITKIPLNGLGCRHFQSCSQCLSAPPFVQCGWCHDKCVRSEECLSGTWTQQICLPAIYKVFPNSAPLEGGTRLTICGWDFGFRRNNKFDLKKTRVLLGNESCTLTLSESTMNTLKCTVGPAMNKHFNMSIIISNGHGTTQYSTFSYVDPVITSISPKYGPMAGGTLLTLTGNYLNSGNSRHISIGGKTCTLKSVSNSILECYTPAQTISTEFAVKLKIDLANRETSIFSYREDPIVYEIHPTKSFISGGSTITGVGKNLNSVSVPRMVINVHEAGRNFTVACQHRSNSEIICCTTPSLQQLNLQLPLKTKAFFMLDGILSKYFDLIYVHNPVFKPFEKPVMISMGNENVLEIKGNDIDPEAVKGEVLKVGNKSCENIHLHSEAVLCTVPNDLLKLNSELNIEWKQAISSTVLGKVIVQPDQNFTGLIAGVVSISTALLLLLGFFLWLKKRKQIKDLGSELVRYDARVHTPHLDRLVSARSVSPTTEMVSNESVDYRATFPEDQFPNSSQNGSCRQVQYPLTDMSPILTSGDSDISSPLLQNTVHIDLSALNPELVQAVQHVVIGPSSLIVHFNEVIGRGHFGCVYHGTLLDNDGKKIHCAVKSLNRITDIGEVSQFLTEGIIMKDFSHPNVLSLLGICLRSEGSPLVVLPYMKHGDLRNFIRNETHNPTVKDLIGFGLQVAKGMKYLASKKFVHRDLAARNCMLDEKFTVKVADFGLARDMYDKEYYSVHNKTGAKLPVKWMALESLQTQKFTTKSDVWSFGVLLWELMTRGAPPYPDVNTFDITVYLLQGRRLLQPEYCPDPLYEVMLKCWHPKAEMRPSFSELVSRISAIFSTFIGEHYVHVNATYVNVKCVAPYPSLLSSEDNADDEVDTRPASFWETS
Cytochrome P450 2C19, sequence (P33261 whole entry): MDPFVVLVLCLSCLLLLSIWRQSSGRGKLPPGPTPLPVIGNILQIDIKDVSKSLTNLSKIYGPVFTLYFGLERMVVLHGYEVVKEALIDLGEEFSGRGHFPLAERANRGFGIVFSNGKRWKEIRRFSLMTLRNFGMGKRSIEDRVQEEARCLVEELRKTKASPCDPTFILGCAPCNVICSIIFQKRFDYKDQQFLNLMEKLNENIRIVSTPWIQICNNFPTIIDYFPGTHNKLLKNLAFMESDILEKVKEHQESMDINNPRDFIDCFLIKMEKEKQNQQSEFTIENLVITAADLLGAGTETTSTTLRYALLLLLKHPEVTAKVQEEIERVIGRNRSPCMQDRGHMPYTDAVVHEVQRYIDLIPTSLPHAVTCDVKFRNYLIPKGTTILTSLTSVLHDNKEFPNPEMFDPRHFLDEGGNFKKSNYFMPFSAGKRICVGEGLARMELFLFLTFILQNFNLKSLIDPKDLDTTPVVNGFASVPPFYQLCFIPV
Insulin-like growth factor 1 receptor, sequence (P08069 31-736 limits assumed): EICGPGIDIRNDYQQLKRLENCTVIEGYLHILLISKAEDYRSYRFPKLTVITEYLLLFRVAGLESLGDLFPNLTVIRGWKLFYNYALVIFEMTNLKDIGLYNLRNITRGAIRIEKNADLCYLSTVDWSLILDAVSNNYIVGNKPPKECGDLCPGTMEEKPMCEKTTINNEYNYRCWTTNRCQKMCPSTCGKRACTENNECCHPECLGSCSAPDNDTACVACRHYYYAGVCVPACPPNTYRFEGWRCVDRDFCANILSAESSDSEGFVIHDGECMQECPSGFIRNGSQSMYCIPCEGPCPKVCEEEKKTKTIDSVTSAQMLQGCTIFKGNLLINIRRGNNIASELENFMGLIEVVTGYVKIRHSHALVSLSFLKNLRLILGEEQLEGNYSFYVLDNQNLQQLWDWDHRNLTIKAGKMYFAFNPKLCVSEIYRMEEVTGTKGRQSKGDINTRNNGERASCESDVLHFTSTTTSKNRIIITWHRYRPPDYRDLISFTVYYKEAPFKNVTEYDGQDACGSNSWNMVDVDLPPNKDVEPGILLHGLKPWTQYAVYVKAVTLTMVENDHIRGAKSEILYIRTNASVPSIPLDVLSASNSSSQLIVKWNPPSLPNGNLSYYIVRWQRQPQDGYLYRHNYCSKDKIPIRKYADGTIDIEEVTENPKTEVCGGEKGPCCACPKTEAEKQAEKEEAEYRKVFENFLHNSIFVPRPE
Insulin-like growth factor 1 receptor, sequence (P08069 741-1367 limits assumed): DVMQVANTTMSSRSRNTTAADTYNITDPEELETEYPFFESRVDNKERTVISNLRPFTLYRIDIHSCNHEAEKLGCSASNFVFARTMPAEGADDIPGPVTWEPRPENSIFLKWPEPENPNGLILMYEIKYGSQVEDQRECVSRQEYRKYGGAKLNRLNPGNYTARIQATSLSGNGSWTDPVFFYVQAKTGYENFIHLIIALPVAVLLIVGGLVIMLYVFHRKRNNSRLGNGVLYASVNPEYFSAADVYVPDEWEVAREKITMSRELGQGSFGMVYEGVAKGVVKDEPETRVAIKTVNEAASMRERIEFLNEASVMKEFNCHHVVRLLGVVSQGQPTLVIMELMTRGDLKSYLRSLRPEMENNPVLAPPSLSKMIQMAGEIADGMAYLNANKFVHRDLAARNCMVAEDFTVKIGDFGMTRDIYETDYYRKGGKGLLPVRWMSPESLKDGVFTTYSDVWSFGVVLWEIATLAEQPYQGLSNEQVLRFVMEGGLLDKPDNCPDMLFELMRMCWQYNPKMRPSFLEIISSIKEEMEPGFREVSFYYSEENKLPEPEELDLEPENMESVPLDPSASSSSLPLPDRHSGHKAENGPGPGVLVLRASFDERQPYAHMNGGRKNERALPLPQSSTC
Cytochrome P450 3A4, sequence (P08684 whole entry): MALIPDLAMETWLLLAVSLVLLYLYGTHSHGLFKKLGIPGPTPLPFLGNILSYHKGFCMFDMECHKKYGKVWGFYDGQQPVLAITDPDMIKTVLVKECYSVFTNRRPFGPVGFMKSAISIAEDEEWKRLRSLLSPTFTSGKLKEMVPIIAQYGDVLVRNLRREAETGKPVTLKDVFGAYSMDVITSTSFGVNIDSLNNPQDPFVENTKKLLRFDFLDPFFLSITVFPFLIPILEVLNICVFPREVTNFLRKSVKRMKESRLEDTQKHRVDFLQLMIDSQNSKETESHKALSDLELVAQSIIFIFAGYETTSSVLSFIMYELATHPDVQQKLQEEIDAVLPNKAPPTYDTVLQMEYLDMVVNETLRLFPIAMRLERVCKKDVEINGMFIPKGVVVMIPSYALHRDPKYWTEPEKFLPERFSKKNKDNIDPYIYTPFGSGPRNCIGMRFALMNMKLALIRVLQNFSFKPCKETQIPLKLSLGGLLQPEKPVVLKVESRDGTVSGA

CCn1cc(-c2ccnc3[nH]c(-c4cccc(CN(C)C)c4)cc23)c(-c2ccc(NC(=O)N(C)C)cc2)n1 [GSK-1070916]
pIC50 (Aurora kinase C [1]): 8.19
pKi (Aurora kinase C [1]): 8.82
Activity [2]: 270 min
pKi (Aurora kinase C [3]): 8.82
pIC50 (Cytochrome P450 1A2): < 4.48
pIC50 (Cytochrome P450 2C9 [4]): 4.42
pIC50 (Cytochrome P450 2C19): 4.09
pIC50 (Cytochrome P450 2D6 [5]): 4.92
inhibition (INH) (Cytochrome P450 3A4): Not Active
clearance [6]: 49.4 mL/min/kg
AUC (Mus musculus [7]): 345 ng·h/mL/mg/kg
Vd [8]: 0.8 L/kg
MRT [9]: 18 min
solubility [10]: > 10000 µg/mL
inhibition (Mus musculus [11]): Dose-dependent effect
inhibition (HL-60 [12]): Active
inhibition (HL-60 [13]): Active
inhibition (HL-60 [14]): Active
pIC50 (Aurora kinase B [15]): 8.30

CCn1cc(-c2ccnc3[nH]ccc23)c(-c2ccc(NC(=O)Nc3ccccc3)cc2)n1
Papp [16]: 17 ×10⁻⁶ cm/s
pIC50 (Aurora kinase A): 6.20
pEC50 (A549): 7.10
pIC50 [17]: 6.50
pIC50 [18]: 6.80
TIME (Aurora kinase B [19]): 0.128 h
clearance [20]: 128 mL/min/kg
half-life [21]: 12 min
Vd [22]: 1.7 L/kg
pIC50 (Cytochrome P450 2C9 [23]): > 7.00
pIC50 (Cytochrome P450 2D6 [24]): > 7.00
